Measured values as given in BindingDB's records for doi:10.1016/j.bmc.2008.04.041 (The University of Tokushima, 2008).

Assays:
[1] = biological target: 72 kDa type IV collagenase (Homo sapiens, UniProt P08253); assay: Inhibition of human bowes melanoma cell MMP2
[2] = biological target: Matrix metalloproteinase-9 (Bos taurus, UniProt P52176); assay: Inhibition of bovine arterial endothelial cell MMP9
[3] = biological target: Vascular endothelial growth factor receptor 1 (Homo sapiens, UniProt P17948); assay: Inhibition of Flt1 expressed in mouse NIH3T3 cells by autoradiography
[4] = biological target: Epidermal growth factor receptor (Homo sapiens, UniProt P00533); assay: Inhibition of human A431 cell EGFRK assessed as 32P phosphorylation by scintillation counter
How it was run: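 Solubilized A431 cell lysate, debris removed, incubated with or without EGF for 30 min at 25 °C. Reaction started with [γ-³²P]ATP, 10 min at 0 °C. After stopping and washing, receptor phosphorylation measured as ³²P by scintillation counting.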

Chain of 72 kDa type IV collagenase (P08253 whole entry): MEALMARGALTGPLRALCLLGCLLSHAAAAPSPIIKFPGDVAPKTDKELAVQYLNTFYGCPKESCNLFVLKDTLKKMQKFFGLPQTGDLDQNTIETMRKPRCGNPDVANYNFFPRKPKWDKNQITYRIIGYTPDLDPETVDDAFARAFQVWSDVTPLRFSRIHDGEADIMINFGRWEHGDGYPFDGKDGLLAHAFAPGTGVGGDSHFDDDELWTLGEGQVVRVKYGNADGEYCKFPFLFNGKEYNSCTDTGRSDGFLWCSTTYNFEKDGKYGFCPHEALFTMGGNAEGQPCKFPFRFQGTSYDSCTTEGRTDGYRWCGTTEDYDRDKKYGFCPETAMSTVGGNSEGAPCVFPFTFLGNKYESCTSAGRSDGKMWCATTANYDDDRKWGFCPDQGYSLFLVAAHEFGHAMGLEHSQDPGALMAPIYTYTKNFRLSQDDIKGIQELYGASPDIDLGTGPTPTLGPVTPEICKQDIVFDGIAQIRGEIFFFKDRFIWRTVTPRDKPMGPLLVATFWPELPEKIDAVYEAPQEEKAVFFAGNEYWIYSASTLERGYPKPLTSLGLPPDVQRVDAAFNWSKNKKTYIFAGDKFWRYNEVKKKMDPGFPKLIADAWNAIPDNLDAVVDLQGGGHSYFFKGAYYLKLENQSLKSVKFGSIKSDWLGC
Chain of Epidermal growth factor receptor (P00533 whole entry): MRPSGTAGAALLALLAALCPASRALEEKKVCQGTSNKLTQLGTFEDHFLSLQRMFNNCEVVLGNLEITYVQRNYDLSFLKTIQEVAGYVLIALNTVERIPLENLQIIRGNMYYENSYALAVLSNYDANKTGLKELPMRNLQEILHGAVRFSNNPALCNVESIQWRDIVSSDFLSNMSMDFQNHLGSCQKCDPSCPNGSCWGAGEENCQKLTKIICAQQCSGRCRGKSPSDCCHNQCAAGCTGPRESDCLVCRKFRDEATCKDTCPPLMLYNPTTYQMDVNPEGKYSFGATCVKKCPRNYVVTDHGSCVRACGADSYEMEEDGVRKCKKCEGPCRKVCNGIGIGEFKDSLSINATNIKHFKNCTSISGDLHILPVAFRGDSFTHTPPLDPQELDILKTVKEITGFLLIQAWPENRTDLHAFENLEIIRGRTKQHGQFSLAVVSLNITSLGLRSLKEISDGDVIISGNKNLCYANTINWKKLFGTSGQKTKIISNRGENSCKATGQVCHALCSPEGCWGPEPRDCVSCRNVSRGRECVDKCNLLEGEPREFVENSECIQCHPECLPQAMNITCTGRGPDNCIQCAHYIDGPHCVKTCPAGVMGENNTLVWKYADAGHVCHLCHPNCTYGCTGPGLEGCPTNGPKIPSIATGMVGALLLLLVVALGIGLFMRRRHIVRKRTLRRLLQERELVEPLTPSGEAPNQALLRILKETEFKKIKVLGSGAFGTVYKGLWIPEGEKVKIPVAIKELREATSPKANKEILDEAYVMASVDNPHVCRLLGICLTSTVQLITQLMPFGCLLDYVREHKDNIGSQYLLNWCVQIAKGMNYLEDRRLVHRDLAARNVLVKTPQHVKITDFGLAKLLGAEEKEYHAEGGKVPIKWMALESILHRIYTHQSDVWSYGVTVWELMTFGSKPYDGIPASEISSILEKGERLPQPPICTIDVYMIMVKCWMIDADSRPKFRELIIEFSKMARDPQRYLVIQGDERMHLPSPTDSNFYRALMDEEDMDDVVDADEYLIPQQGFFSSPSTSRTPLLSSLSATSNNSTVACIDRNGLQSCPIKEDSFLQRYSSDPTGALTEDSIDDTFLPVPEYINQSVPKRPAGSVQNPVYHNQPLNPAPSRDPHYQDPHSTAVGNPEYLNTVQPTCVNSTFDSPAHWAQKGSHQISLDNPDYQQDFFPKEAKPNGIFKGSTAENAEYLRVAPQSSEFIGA
Chain of Matrix metalloproteinase-9 (P52176 whole entry): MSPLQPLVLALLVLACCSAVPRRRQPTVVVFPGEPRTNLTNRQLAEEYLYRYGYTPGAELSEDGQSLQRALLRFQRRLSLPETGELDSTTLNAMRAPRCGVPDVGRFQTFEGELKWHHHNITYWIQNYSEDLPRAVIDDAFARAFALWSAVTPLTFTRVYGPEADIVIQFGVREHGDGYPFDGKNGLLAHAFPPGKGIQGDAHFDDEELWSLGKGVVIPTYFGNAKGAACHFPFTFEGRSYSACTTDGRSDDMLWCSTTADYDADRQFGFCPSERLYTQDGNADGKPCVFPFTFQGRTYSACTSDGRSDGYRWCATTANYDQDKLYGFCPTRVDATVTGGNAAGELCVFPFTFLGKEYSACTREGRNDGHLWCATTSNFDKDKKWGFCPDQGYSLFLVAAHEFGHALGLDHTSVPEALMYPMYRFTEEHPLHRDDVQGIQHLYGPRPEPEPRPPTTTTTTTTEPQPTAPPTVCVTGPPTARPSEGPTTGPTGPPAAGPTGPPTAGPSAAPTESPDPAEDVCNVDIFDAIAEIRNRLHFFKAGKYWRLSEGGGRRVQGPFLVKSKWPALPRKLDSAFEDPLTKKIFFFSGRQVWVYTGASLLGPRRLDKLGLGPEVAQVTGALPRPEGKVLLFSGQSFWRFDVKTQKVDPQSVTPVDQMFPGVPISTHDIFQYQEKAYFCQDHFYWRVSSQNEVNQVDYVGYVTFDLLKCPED
Chain of Vascular endothelial growth factor receptor 1 (P17948 whole entry): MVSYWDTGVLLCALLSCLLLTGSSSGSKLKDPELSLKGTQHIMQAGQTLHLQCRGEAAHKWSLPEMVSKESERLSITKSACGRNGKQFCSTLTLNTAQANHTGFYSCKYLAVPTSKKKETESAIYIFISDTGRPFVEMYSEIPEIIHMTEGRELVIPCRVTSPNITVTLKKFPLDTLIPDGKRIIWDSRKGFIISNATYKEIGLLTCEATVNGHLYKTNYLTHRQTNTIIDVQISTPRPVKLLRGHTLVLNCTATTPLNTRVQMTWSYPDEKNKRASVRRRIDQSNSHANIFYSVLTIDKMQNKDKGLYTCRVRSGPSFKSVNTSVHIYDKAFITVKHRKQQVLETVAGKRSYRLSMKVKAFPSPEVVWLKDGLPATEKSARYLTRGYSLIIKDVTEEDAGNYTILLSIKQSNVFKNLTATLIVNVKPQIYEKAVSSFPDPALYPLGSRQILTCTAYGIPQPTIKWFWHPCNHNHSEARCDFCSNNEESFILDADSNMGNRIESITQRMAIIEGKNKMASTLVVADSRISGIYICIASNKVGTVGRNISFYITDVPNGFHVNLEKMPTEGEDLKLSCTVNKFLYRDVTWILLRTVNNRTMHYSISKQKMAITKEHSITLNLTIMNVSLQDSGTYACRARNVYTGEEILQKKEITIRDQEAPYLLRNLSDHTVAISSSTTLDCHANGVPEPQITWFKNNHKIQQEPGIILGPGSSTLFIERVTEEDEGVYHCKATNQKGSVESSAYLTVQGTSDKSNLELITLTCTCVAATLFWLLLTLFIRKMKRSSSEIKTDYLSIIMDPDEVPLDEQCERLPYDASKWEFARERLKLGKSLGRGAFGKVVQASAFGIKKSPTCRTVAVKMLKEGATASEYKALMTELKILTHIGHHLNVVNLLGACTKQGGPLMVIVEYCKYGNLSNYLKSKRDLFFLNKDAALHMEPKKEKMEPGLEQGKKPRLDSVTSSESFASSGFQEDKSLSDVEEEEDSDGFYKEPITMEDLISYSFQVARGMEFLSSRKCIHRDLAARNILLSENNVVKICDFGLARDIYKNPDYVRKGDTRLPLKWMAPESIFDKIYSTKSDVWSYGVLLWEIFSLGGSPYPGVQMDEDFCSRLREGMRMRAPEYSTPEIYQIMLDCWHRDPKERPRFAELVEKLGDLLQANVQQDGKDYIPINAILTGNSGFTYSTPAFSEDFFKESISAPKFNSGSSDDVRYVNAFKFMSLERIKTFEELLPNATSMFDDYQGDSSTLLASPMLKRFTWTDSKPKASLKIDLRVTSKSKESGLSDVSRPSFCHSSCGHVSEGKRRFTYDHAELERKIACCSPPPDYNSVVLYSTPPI

SMILES	IC50 [1]	IC50 [2]	IC50 [3]	IC50 [4]
CC(C)(C)c1ccc(OC[C@@H](Cn2ccnc2[N+](=O)[O-])OC(=O)c2ccc(NC=C3C(=O)C=CC3=O)cc2)cc1 [TX-2036]	–	67 µM	18.4 µM	1.8 µM
CC(C)(C)c1ccc(OC[C@H](Cn2ccnc2[N+](=O)[O-])OC(=O)c2ccc(NC=C3C(=O)C=CC3=O)cc2)cc1 [TX-2037]	183 µM	103 µM	184 µM	18.4 µM
COC[C@H](Cn1ccnc1[N+](=O)[O-])OC(=O)c1ccc(NC=C2C(=O)C=CC2=O)cc1 [TX-2044]	–	–	–	23 µM

Continued, in another order:

IC50 [1]	IC50 [2]	SMILES	IC50 [3]	IC50 [4]
24 µM	53 µM	COC[C@@H](Cn1ccnc1[N+](=O)[O-])OC(=O)c1ccc(NC=C2C(=O)C=CC2=O)cc1	23.4 µM	–
> 240 µM	> 240 µM	COC[C@@H](Cn1ccnc1[N+](=O)[O-])OC(=O)c1ccc(NC(=O)C(F)(F)F)cc1 [TX-2045]	–	–
> 240 µM	> 240 µM	COC[C@H](Cn1ccnc1[N+](=O)[O-])OC(=O)c1ccc(NC(=O)C(F)(F)F)cc1 [TX-2046]	–	–
